ChEMBL document CHEMBL2069205 (Bioorg Med Chem Lett, 2012)

Columns and labels:
[1] = target: T1, Potassium voltage-gated channel subfamily KQT member 1 (Homo sapiens, UniProt P51787); experiment: Activation of Kv7.1 channel expressed in CHO cells assessed as depolarization-induced […] after 3 mins by patch clamp assay; format: cell-based
T1 sequence (P51787 whole entry): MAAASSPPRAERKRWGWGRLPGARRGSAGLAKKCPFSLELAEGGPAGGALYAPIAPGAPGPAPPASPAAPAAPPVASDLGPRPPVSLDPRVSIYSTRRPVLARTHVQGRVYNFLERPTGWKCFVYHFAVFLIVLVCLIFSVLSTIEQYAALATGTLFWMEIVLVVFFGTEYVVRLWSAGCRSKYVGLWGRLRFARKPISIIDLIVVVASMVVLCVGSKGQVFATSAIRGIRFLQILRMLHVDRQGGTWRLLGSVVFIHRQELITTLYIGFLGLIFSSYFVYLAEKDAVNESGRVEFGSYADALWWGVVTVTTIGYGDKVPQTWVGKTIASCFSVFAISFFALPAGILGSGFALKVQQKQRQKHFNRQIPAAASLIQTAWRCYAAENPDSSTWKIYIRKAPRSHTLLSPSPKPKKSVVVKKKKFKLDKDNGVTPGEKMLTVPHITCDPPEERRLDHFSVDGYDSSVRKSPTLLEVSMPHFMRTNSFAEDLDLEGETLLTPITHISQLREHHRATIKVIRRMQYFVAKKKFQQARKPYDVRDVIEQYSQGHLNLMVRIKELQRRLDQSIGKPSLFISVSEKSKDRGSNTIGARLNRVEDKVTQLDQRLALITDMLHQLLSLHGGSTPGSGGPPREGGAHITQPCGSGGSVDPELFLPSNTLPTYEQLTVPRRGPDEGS
Outline: (§1)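 CHO cells stably expressing KCNQ1 were run by perforated (amphotericin B, 50 µg/ml) population patch clamp in pH 7.4 HEPES extracellular solution. Cells were held at −80 mV and stepped to +40 mV for 2000 ms. Current at the end of the step was taken before and after 3 min of compound, as percent change. Wells needed >30 MΩ seal and 0.6–0.8 nA minimum current. EC50s came from 8-point, threefold dilutions in duplicate.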

[2] = target: T1, Potassium voltage-gated channel subfamily KQT member 1; experiment: Activation of Kv7.1 channel expressed in CHO cells assessed as depolarization-induced […] after 3 mins by patch clamp assay relative to control; format: cell-based; settings: 0.05 h, read-out: %max; outline: as §1
[3] = Intrinsic clearance in human liver microsomes; format: ADME, Microsome; settings: read-out: CLH
Outline: (§2)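 Intrinsic clearance was measured in hepatic microsomes, and the data were used to predict hepatic clearance (CL_HEP).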

[4] = Intrinsic clearance in rat liver microsomes; format: ADME, Microsome; settings: read-out: CLH; outline: as §2
Liver microsomes [5] = experiment: Drug metabolism in human liver microsomes assessed as methoxy-O-demethylation by mass spectrophotometry; format: ADME, Microsome
Outline: (§3)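 In vitro biotransformation in liver microsomes was examined, with primary metabolic pathways identified by mass spectrometry.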

Liver microsomes [6] = experiment: Drug metabolism in rat liver microsomes assessed as tolyl-oxidation by mass spectrophotometry; format: ADME, Microsome; outline: as §3
Liver microsomes [7] = experiment: Drug metabolism in human liver microsomes assessed as tolyl-oxidation by mass spectrophotometry; format: ADME, Microsome; outline: as §3
[8] = target: Potassium voltage-gated channel subfamily KQT member 2 (Homo sapiens, UniProt O43526); experiment: Activation of KCNQ2 channel expressed in CHO cells assessed as depolarization-induced […] after 3 mins by patch clamp assay relative to control; format: cell-based
[9] = target: T2, Potassium voltage-gated channel subfamily KQT member 4 (Homo sapiens, UniProt P56696); experiment: Activation of KCNQ4 channel expressed in CHO cells assessed as depolarization-induced […] after 3 mins by patch clamp assay relative to control; format: cell-based
T2 sequence (P56696 whole entry): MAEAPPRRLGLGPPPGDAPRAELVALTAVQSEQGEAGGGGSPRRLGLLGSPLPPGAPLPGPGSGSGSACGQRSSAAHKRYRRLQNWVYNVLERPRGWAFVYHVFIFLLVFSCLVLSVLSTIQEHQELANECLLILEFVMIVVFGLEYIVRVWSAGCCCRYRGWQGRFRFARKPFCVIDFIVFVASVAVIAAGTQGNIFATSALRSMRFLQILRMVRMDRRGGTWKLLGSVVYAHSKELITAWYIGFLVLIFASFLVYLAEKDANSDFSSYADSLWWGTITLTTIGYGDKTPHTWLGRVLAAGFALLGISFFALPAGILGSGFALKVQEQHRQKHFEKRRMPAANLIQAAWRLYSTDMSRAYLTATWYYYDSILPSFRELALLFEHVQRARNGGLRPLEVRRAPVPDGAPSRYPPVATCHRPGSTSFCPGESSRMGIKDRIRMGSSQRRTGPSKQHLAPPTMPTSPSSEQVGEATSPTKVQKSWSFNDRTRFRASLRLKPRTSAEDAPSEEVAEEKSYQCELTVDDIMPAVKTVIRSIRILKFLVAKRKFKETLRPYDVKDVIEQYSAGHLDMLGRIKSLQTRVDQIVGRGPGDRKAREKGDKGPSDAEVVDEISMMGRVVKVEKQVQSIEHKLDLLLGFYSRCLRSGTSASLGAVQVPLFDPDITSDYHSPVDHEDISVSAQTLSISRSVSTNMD
Outline: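 KCNQ4-expressing CHO cells were measured on the same perforated population patch-clamp platform. Cells were held at −70 mV and depolarized to +40 mV, with step current measured at +40 mV before and after 3 min of compound. Effect was calculated as percent change from the pre-compound current in the same well. The 8-point, threefold concentration series was run in duplicate.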

[10] = target: T3, Adenosine receptor A3 (Homo sapiens) (UniProt P0DMS8); experiment: Inhibition of human adenosine A3 receptor at 10 uM
T3 sequence (whole entry): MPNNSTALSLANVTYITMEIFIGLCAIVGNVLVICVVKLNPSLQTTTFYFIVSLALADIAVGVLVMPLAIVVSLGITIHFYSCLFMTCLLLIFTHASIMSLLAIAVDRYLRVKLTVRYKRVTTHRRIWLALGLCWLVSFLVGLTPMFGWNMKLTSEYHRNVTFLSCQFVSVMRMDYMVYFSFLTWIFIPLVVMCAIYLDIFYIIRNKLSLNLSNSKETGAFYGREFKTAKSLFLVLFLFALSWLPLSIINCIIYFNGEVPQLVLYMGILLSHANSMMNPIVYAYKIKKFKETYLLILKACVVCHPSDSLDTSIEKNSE
Outline: (§4)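 The Lead Profiling binding panel (68 GPCRs, ion channels and transporters) was run at a single point, reading percent inhibition.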

[11] = target: Cannabinoid receptor 1 (Homo sapiens) (UniProt P21554); experiment: Inhibition of human CB1 receptor at 10 uM; outline: as §4
[12] = target: 5-hydroxytryptamine receptor 2B (Homo sapiens) (UniProt P41595); experiment: Inhibition of human 5HT2B receptor at 10 uM
Outline: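 Commercial lead-profiling binding panel of up to 68 GPCRs, ion channels and transporters; percent inhibition measured at a single concentration of 10 µM.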

[13] = target: Sodium-dependent dopamine transporter (Homo sapiens) (UniProt Q01959); experiment: Inhibition of human DAT at 10 uM; outline: as §4
Plasma [14] = experiment: Fraction unbound in human plasma; format: ADME, cell-free
Outline: (§5)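 Plasma protein binding was measured by rapid equilibrium dialysis, giving the unbound fraction.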

Plasma [15] = experiment: Fraction unbound in rat plasma; format: ADME, cell-free; outline: as §5
Liver microsomes [16] = experiment: Drug metabolism in rat liver microsomes assessed as methoxy-O-demethylation by mass spectrophotometry; format: ADME, Microsome; outline: as §3

Chain of Potassium voltage-gated channel subfamily KQT member 2 (O43526 whole entry): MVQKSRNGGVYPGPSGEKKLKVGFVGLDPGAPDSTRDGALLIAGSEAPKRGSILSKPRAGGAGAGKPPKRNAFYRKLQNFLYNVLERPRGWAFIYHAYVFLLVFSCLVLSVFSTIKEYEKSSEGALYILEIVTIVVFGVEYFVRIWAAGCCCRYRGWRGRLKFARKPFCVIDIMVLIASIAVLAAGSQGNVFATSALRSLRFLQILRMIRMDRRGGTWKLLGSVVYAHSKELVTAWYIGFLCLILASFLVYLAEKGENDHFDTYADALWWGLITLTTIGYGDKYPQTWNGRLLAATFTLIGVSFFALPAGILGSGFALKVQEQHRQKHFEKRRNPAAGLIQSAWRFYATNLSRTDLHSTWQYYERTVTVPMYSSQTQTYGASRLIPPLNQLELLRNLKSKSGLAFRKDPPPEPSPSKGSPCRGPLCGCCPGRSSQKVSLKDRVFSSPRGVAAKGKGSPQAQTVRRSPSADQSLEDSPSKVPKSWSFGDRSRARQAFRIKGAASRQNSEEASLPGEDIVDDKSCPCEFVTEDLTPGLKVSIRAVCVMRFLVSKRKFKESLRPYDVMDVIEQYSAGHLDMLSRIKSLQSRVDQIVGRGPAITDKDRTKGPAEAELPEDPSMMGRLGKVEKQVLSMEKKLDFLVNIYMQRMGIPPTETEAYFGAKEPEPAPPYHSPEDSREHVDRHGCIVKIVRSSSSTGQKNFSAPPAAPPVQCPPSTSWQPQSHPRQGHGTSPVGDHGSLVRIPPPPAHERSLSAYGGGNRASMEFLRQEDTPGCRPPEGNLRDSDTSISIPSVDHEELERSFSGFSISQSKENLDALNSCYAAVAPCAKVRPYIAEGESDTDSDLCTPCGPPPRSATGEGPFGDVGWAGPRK
Chain of Cannabinoid receptor 1 (Homo sapiens) (P21554 whole entry): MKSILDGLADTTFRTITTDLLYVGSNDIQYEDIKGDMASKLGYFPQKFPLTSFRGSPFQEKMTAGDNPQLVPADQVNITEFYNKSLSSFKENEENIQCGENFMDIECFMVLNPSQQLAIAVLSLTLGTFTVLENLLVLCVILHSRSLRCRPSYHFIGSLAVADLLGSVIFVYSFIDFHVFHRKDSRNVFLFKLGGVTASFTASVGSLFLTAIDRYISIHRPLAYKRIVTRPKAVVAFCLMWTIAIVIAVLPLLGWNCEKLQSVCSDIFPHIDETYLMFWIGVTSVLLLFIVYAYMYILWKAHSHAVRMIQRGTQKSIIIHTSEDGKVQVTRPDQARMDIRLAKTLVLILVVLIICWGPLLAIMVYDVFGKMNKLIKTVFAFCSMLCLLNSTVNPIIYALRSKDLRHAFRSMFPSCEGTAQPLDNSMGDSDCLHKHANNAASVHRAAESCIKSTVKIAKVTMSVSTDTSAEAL
Chain of Sodium-dependent dopamine transporter (Homo sapiens) (Q01959 whole entry): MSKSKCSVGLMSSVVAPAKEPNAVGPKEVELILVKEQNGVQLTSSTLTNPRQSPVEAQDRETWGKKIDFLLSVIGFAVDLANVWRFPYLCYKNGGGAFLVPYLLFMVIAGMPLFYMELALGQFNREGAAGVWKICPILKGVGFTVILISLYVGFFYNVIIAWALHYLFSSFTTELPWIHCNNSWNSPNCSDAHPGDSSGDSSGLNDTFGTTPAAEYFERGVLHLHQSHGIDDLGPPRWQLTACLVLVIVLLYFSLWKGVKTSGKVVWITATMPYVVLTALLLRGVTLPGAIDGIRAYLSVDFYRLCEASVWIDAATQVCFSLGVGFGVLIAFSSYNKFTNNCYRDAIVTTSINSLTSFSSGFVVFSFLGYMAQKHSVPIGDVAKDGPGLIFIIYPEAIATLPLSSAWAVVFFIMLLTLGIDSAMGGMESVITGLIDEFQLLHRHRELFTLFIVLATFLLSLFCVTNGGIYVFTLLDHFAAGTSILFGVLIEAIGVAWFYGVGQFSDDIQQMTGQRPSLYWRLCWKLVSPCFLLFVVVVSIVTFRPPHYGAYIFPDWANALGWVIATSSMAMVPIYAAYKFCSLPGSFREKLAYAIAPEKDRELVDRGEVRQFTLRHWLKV
Chain of 5-hydroxytryptamine receptor 2B (Homo sapiens) (P41595 whole entry): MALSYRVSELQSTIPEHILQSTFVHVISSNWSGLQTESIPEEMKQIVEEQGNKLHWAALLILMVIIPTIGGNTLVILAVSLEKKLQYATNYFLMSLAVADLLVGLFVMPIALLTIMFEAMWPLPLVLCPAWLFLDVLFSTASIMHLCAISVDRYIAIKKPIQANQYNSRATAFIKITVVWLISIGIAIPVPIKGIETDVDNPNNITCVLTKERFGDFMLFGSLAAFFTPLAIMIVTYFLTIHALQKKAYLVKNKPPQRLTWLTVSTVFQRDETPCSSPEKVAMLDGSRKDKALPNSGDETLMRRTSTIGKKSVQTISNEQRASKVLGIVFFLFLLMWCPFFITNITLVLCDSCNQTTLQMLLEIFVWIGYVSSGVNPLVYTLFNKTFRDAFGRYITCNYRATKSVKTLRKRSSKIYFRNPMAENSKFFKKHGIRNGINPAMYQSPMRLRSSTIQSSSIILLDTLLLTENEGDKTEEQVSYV

Q: For `COc1ccc(-c2csc(NC(=O)[C@H]3CCCCN3S(=O)(=O)c3ccc4c(c3)OCO4)n2)cc1`, which EC50 [1] is on record?
A: Its EC50 is 780 nM.

Q: What about the Emax [2] of the same compound?
A: Its Emax is 178%.

Q: Which results are given for `COc1ccc(-c2csc(NC(=O)C3CCCCN3S(=O)(=O)c3ccccc3)n2)cc1` (racemic)?
A: EC50 [1]: 1690 nM; Emax [2]: 285%

Q: Which Activity ([1]; human, cho, 0.05 h) does the source give for `O=C(Nc1nc(-c2ccc(OC(F)(F)F)cc2)cs1)[C@H]1CCCCN1S(=O)(=O)c1ccc(OC(F)(F)F)cc1` here?
A: Its Activity is “Not Active”.

Q: What about the CLint scaled [3] of the same compound?
A: The CLint scaled was 7.9 mL/min/kg.

Q: And the CLint scaled [4]?
A: The CLint scaled was 20.6 mL/min/kg.

Q: Which EC50 [1] does the source give for `COc1ccc(-c2csc(NC(=O)[C@H]3CCCCN3S(=O)(=O)c3ccccc3)n2)cc1` here?
A: The EC50 was 1470 nM.

Q: And the Emax [2]?
A: Its Emax is 359%.

Q: Which EC50 [1] does the source give for `COc1ccc(-c2csc(NC(=O)[C@@H]3CCCCN3S(=O)(=O)c3ccccc3)n2)cc1` here?
A: Its EC50 is over 30000 nM.

Q: For `COc1ccc(-c2csc(NC(=O)[C@H]3CCCCN3S(=O)(=O)c3ccc(C)cc3)n2)cc1`, which Drug metabolism (Liver microsomes [5]) is on record?
A: The Drug metabolism was “Active”.

Q: And the Drug metabolism (Liver microsomes [6])?
A: The Drug metabolism was “Active”.

Q: What about the Drug metabolism (Liver microsomes [7]) of the same compound?
A: The Drug metabolism was “Active”.

Q: And the EC50 [8]?
A: Its EC50 is over 30000 nM.

Q: What about the EC50 [9] of the same compound?
A: Its EC50 is over 30000 nM.

Q: And the inhibition [10]?
A: The inhibition was 73%.

Q: And the inhibition [11]?
A: Its inhibition is 97%.

Q: What about the inhibition [12] of the same compound?
A: The inhibition was 66%.

Q: What about the inhibition [13] of the same compound?
A: The inhibition was 54%.

Q: What about the Fu (Plasma [14]) of the same compound?
A: Its Fu is 0.6%.

Q: And the Fu (Plasma [15])?
A: The Fu was 0.7%.

Q: What about the CLint scaled [3] of the same compound?
A: Its CLint scaled is 18 mL/min/kg.

Q: What about the CLint scaled [4] of the same compound?
A: The CLint scaled was 64.7 mL/min/kg.

Q: And the Drug metabolism (Liver microsomes [16])?
A: Its Drug metabolism is “Active”.
